PMC12099175 (Chemistry (Weinheim an Der Bergstrasse, Germany), 2025)
“Also recorded” adds a separate entry of the source. No end group written: not given here.

Assays:
Format in all cases: physicochemical
[1] = AFM surface morphology of amyloid fibrils; settings: 1.5 mg/mL, pH 3.8, 24 h mixing at 37 °C, 5 µL dried on mica
Outline: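 Hexapeptide at a final 1.5 mg/mL, pH 3.8, was stirred at 500–600 rpm at 37 °C for 24 h. This was the same stock used for FTIR and ECD. The 24-h solution was dropped on freshly cleaved mica and vacuum-dried for 24 h. Images were taken in dynamic mode near densely packed areas, with a 10×10 µm window and 512 pixels per line.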

[2] = Amyloid formation monitored by time-dependent far-UV ECD spectroscopy; settings: for amyloid formation in 10% EtOH (in words): 10% EtOH:90% H2O (ε = 68.742); for amyloid formation in 10% EtOH (in words) / amyloid formation in 50% MeOH (in words) / time to form β-sheets / B-type ECD spectrum in water / time to form amyloid in 50% MeOH: 37 °C; for amyloid formation in 10% EtOH (in words) / amyloid formation in 50% MeOH (in words) / time to form β-sheets / B-type ECD spectrum in water: stirred 500–600 rpm; for amyloid formation in 10% EtOH (in words) / amyloid formation in 50% MeOH (in words) / amyloidogenicity overall (in words): ECD; for amyloid formation in 50% MeOH (in words) / time to form amyloid in 50% MeOH: 50% MeOH:50% H2O (ε = 51.347); for time to form β-sheets / B-type ECD spectrum in water: 100% H2O; for time to form β-sheets / B-type ECD spectrum in water / time to form amyloid in 50% MeOH: ECD read-out; for amyloidogenicity overall (in words): all tested conditions (H2O, 10% EtOH, 50% MeOH), FTIR, AFM; for time to form amyloid in 50% MeOH: stirred
Outline: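 Peptides were dissolved at 0.15–1.50 mg/mL in water, 10% EtOH or 50% MeOH. Concentration was set by A280 of 5-fold dilutions (ε Tyr 1280, Trp 5690 M⁻¹ cm⁻¹), with pH adjusted by NaOH/HCl. Samples were stirred at 500–600 rpm, 37 °C, and measured directly at 0–168 h. Spectra covered 185–260 nm, 0.1 mm cell, 25 °C, three scans averaged, solvent-subtracted, Savitzky–Golay smoothed, and converted to mean residue ellipticity.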

[3] = Water solubility / peptide concentration needed for amyloid formation; settings: pure water

Row | Substance | AFM morphology (in words) [1] | amyloid formation in 10% EtOH (in words) [2] | amyloid formation in 50% MeOH (in words) [2] | time to form β-sheets / B-type ECD spectrum in water [2] | amyloidogenicity overall (in words) [2] | ECD mean residue ellipticity Θ at 202 nm ([2]; 50% MeOH, B-type signal) | time to form amyloid in 50% MeOH [2] | water solubility (in words) [3] | ECD mean residue ellipticity Θ, positive maximum at 208 nm ([2]; B-type spectrum after 24 hours)
1 | LYIQWL [LYIQWL] | Fibrillar amyloid formation | form amyloid | form amyloid | 1 h | highly amyloidogenic | – | – | – | –
2 | GNNQQNY [GNNQQNY, reference compound] | Fibrillar amyloid formation | – | – | – | – | – | – | – | –
3 | NNQQNY [NNQQNY] | Fibrillar amyloid formation | preventing amyloid formation | β‐sheets formed; also recorded: forms amyloid in 50% MeOH | – | highly amyloidogenic | ~53000 deg cm^2 dmol^−1 | within hours; also recorded: a few hours | highly water‐soluble | –
4 | NNQQWL [NNQQWL] | no detectable structures | – | No amyloid formation was observed | > 144 h | resists amyloid formation | – | – | – | –
5 | LYIQNY [LYIQNY] | – | rapid amyloid formation | rapid amyloid formation; also recorded: faster assembly | – | highly amyloidogenic | – | – | water‐soluble | –
6 | LYIQNL [LYIQNL] | – | form amyloid | form amyloid | – | highly amyloidogenic | – | – | – | –
7 | LYQQNY [LYQQNY] | – | Amyloid formation is confirmed | Amyloid formation is confirmed | – | highly amyloidogenic | – | – | – | ~+57000 deg cm^2 dmol^−1
8 | NNQQNL [NNQQNL] | empty AFM image | – | very slow amyloid formation | – | – | – | – | – | –
9 | LNIQWL [LNIQWL] | granular | – | – | – | remains amyloidogenic | – | – | – | –
10 | LNQQNY [LNQQNY] | – | forms amyloid very slowly | – | – | highly amyloidogenic | – | ≤ 24 h | – | –
11 | NNIQWL [NNIQWL] | no evidence of filament formation | – | – | – | did not form amyloid under any of the tested conditions | – | – | – | –
